# The list is not random: actives were taken first. Their share in the collection is about 1.7%.
# m5-HT2A agonist – agonists of mouse serotonin 5-HT2A receptor (HTR2A) | P35363 | CHO-K1 mHTR2A beta-arrestin complementation, luminescence; percent of 30 µM serotonin response | activation, % at 7.6 µM | actives 0.66% (n = 360,000) | AID 624169;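 active means activation above a run cutoff, the mean activation of all tested compounds plus 3 SD, cut at about 14% in these data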;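 further: 0% = plate median of compound wells and 100% = 30 µM serotonin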
# PP5 primary – blocks human protein phosphatase 5 activity; P53041; purified PP5c, OMFP substrate fluorescence; inhibition, % at 6.7 µM; actives 0.18% (n = 320,000);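 active means inhibition above the campaign's mean inhibition across all tested compounds plus 3 SD, cut at about 9.5% in these data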;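 further: 0% = DMSO only and 100% = 100 µM cantharidin control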
# JMJD2C inh – blocks human GASC-1 demethylase activity; actives 0.069% (n = 330,000); GST-JMJD2C(1-420) H3K9me3 demethylation, DELFIA europium; inhibition, % at 2.35 µM;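 active means more than half of a compound's replicate wells show inhibition beyond 50%, single wells judged on their own value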;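 further: signal counts dimethyl H3K9 product captured on neutravidin plate; 0% = median of DMSO wells and 100% = 0.3 times that DMSO median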
# Target sequence (Q9H3R0 1-420 limits assumed): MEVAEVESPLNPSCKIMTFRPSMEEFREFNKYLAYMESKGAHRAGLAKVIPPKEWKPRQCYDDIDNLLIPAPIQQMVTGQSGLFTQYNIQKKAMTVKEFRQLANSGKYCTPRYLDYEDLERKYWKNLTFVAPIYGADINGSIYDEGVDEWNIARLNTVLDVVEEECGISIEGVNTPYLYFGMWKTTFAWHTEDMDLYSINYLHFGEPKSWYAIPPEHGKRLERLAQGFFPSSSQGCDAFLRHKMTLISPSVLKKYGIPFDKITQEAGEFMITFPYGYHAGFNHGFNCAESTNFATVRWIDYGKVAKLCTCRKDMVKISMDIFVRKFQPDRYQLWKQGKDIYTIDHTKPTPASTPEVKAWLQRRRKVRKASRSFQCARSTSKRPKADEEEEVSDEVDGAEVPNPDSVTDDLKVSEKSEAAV
# PP1 counter – PP1-alpha (human) inhibition in PP5 counter-screen. P62136. purified PP1alpha, OMFP fluorescence. inhibition, % at 6.7 µM. actives 0.9% (n = 320,000). AID 2235;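 active means inhibition above the mean inhibition of all tested compounds plus 3 SD, computed separately for each screening campaign, cut at about 15% in these data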
# T cell modulator – T cell immune modulators affecting CD8 T cell-vesicle binding; response (vesicle binding), % at 7 µM; 2C CD8+ T cell-vesicle binding, flow cytometry; stronger effect = lower value; AID 2052; actives 0.068% (n = 330,000);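 active means response, share of CD8 T cells binding vesicles, and their 90th percentile fluorescence all below set limits, cut at about 80% in these data, passing the limit was not always enough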;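 further: values below 100% mean blocked vesicle binding to the CD8+ T cells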
#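 material = purified 2C TCR transgenic mouse naive CD8+ T cells | controls = Unloaded micro-vesicles (low), QL9 vesicles with 0.7% DMSO (high) | detection = cytometric PE anti-B7-1 and Alexa647 anti-CD8 signals after 1% paraformaldehyde fixation | incubation = binding step 1.5 h, 37 °C, antibody labelling 20 min, ice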
# PP1 inh confirm – human PP1 phosphatase inhibition, confirmation. AID 2358. actives 52% (n = 1,900). inhibition, % at 6.7 µM. purified PP1alpha, OMFP substrate fluorescence. shares compounds with PP1 counter;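 active means mean PP1 inhibition above a set limit taken from the earlier primary screen, cut at about 15% in these data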
# PP5 counter – PP5 phosphatase inhibition, counter-screen for PP1 inhibitors; actives 4% (n = 1,900); inhibition, % at 6.7 µM; shares compounds with PP1 counter; AID 2360; purified PP5c, OMFP fluorescence;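 active means mean PP5 inhibition over triplicate wells above about 9.5% taken from the earlier PP1 screen, limit read from the data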
# MOR ag counter – OPRM1 agonism in mouse HTR2A counterscreen; actives 5.3% (n = 2,300); activation, % at 9.3 µM; AID 624380; U2OS OPRM1 beta-arrestin PathHunter, luminescence; DMSO 0%, DAMGO 9.3 µM 100%; shares compounds with m5-HT2A agonist;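 active means mean activation above the mean of DMSO-only wells plus 3 SD, cut at about 0.5% in these data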
# HTR2A ag conf – confirmation of mouse HTR2A serotonin receptor agonists. shares compounds with m5-HT2A agonist. AID 624381. activation, % at 7.6 µM. CHO-K1 PathHunter beta-arrestin recruitment, luminescence; DMSO 0%, 30 µM serotonin 100%. actives 19% (n = 2,300);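 active means mean activation across triplicates above the hit threshold derived in the original primary screen, cut at about 15% in these data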
# * hit, by the source's call; i = inactive; / = no result shown.
SMILES,m5-HT2A agonist,PP5 primary,JMJD2C inh,PP1 counter,T cell modulator,PP1 inh confirm,PP5 counter,others
C#CCOCCOCCOCCNc1nc(N2CCN(C(=O)C(Cc3ccc(O)cc3)n3cc(C(N)CC(C)C)nn3)CC2)nc(N2CCN(C(=O)C(Cc3cc4ccccc4[nH]3)n3cc(C(N)C(C)CC)nn3)CC2)n1 (configuration not stated),/,3,-34,20*,868,-24,-4,
COc1cc(-c2ccc3c(=O)c4ccccc4sc3c2)cc(OC)c1OC,-4,/,7,/,i,/,/,
CCOC(=O)C1=C(COC(=O)[C@H](C)NS(=O)(=O)c2ccc(NC(C)=O)cc2)NC(=O)NC1C (some centres not stated),5,-1,7,-1,574,/,/,
COc1cccc(C(=O)Nc2nnc(C(C)C)s2)c1,22*,-2,7,-2,155,/,/,MOR ag counter=0;HTR2A ag conf=-3
CCOc1ccc(N=Nc2c(=O)[nH]n3c(=O)c4c([nH]c23)CCCC4)cc1,-2,4,8,12,i,/,/,
C#CCOCCOCCOCCNc1nc(N2CCN(C(=O)CCCCCCCCCCNC(=O)[C@H](CCCCN)n3cc(CCO)nn3)CC2)nc(N2CCN(C(=O)CCCCCCCCCCNC(=O)[C@H](CCCCN)n3cc(C[C@@H](C)CC)nn3)CC2)n1,/,5,38,41*,604,13,0,
C/C(CC(=O)Nc1ccc(N(C)C)cc1)=N\NC(=O)c1ccccc1Cl,16*,/,/,/,/,/,/,MOR ag counter=0.9*;HTR2A ag conf=3
COc1ccc(CNC[C@@H](CCCCN(C)Cc2ccc(OC)cc2)N2C[C@H](c3ccccc3)N(CCc3ccc(Cl)c(Cl)c3)C(=O)C2=O)cc1,-2,5,-1,39*,/,13,-1,
CCOC(=O)Cc1csc(NC(=O)c2sc3nc4ccc(CC)cc4cc3c2N)n1,2,0,-2,30*,347,25*,-2,
COc1ccc(OCC(O)CNC(=O)c2ccccc2)cc1 (configuration not stated),9,-2,2,-7,168,/,/,
COc1cccc(/C=C/C(=O)N2CCN(S(=O)(=O)c3ccccc3)CC2)c1,0,/,/,/,/,/,/,
Cc1cc(NC(=O)Cc2cccs2)no1,3,2,3,28*,284,0,-5,
Cc1cc(NC(=O)CCC(=O)N(c2ccccc2)C(C(=O)NC2CCCC2)c2ccccc2C)no1 (configuration not stated),1,1,6,5,241,/,/,
COc1ccc(OC)c(C(=O)N(C)C2CCCN(Cc3ccccc3F)C2)c1 (configuration not stated),2,2,-16,-1,224,/,/,
Cc1cc(C2=NNC(=Nc3ccc(S(=O)(=O)N4CCOCC4)cc3)SC2)c(C)n1C,-1,0,6,18*,580,-1,-3,
O=C(/C=C/c1ccc(OC(F)F)cc1)Nc1cccc(S(=O)(=O)NC2=NCCCCC2)c1,-1,4,3,2,278,/,/,
CCOC(=O)c1cnc(-n2nc(C)cc2C)nc1NNc1cc(-c2ccccc2)nc(C)n1,/,2,-5,-7,140,/,/,
O=C(NCC1CCCO1)c1ccc2c(=O)n(Cc3cccc(Br)c3)c(=S)[nH]c2c1 (configuration not stated),0,0,40,-3,256,/,/,
COc1ccc(-c2nnc(NC(=O)c3ccc(F)cc3)o2)cc1,2,3,23,24*,324,25*,-3,
Cc1cc(C)nc(SCC(=O)c2ccc(F)c(C)c2)n1,36*,0,-7,43*,145,-3,-4,MOR ag counter=-1;HTR2A ag conf=-1
CCOC(=O)c1ccc(-n2c(O)c(/C=N/NC(=O)C3COc4ccccc4O3)c3ccccc3c2=O)cc1 (configuration not stated),-5,-2,23,31*,146,33*,-2,
Oc1c(C(c2ccccn2)N2CCCCC2)cc(Cl)c2cccnc12 (configuration not stated),22*,5,-4,75*,259,73*,3,MOR ag counter=-1;HTR2A ag conf=-18
C/C(=N\NC(=O)c1cc(C)oc1C)c1ccc2ccccc2c1,-2,0,-24,-2,146,/,/,
N#Cc1ccc(-c2ccco2)nc1SCC(=O)c1ccc(Cl)cc1,2,1,6,26*,231,7,-3,
CC1(C)Cc2c(sc3c2c(=N)n(Cc2ccco2)c(=O)n3CC(=O)Nc2cccc(Cl)c2)CO1,4,6,-2,20*,318,6,3,
SMILES,m5-HT2A agonist,PP5 primary,JMJD2C inh,PP1 counter,T cell modulator,PP1 inh confirm,PP5 counter,others
O=C(Nc1ccc(Cl)c(S(=O)(=O)N2CCOCC2)c1)c1ccc(Cl)nc1,17*,/,/,/,/,/,/,MOR ag counter=0;HTR2A ag conf=0
CC(C(=O)OCC(=O)N(C)C1(C#N)CCCCC1)N1C(=O)c2ccccc2C1=O (configuration not stated),7,1,2,-1,547,/,/,
COc1cc2c(cc1O)[C@@H]1Cc3cc(OC)c(OC)cc3C(C2)N1C,-3,-1,-2,-4,537,/,/,
CSCc1cc(N(C)C)nc(SCc2ccc(Cl)c(Cl)c2)n1,-8,1,11,22*,30,10,-2,
CCOC(=O)c1c(N)sc2c1CCC(CC)C2 (configuration not stated),7,1,2,1,461,/,/,
CCCn1c(CN2CCN(C(=O)OCC)CC2)nc2c1c(=O)n(C)c(=O)n2C,-5,4,-14,55*,202,-5,-3,
Cc1cccc2sc(NNC(=O)c3ccc(S(=O)(=O)N4CC(C)CC(C)C4)cc3)nc12 (configuration not stated),15*,3,7,23*,381,19*,0,MOR ag counter=0;HTR2A ag conf=3
O=C1C=C(N2CCN(c3ccccn3)CC2)C(=O)c2c(O)ccc(O)c21,0,/,/,/,/,/,/,
COc1ccc(-c2ccccc2)cc1NC(=O)[C@@H]1O[C@H](CO)[C@H](O)[C@H](O)[C@H]1O,-1,/,/,/,/,/,/,
O=C(O)C1C2C=CC(O2)C1C(=O)Nc1ccccc1C(F)(F)F (configuration not stated),1,1,-2,-3,579,/,/,
c1ccc(N2CCN(c3nc(-c4ccccn4)nc4ccccc34)CC2)cc1,0,2,-1,64*,232,46*,0,
CN(C)/C=C(\C=O)c1ncc(C(F)(F)F)cc1Cl,2,2,-11,-1,766,/,/,
CCOC(=O)c1ccc(NC(=O)COc2ccc(-n3cnnn3)cc2)cc1,17*,1,-21,20*,219,5,-6,MOR ag counter=0;HTR2A ag conf=15*
Cn1nc(C(F)(F)F)c(-c2ccccc2)c1NC(=O)c1nccnc1C(=O)O,6,1,-19,25*,428,0,-3,

# Bioassay records as filed in PubChem.
